# This is one part of a sample in which hits are shown more often than they occur.
# T cruzi growth-1 – T. cruzi intracellular proliferation inhibitors, primary screen, cell-based, beta-gal Tulahuen parasites, NIH3T3 host, luminescence; T. cruzi beta-gal in NIH3T3, GalScreen luminescence, 90 h; inhibition, % at 8.34 µM; 77,000 tested, 5.9% active;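 active = mean inhibition above about 93%, with at least 55% of replicates each passing it, limit read from the data, passing the limit was not always enough; inconclusive = only one of those two conditions holds; inactive = neither condition holds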
# IDH1 mut inh – inhibitors of IDH1 R132H reductase, primary screen, biochemical, plate reader, single point. Isocitrate dehydrogenase [NADP] cytoplasmic (Homo sapiens), O75874. inhibition, % at 10 µM. diaphorase/resazurin fluorescence, 60 min. AID 624101, 2012. 70,000 tested, 0.18% active; in the data active = inhibition above about 34%; inconclusive = no clear call, values can overlap the other calls; inactive = below about 11%;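 note: 0% = DMSO and 100% = no enzyme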
# Target sequence (O75874 whole entry R132H): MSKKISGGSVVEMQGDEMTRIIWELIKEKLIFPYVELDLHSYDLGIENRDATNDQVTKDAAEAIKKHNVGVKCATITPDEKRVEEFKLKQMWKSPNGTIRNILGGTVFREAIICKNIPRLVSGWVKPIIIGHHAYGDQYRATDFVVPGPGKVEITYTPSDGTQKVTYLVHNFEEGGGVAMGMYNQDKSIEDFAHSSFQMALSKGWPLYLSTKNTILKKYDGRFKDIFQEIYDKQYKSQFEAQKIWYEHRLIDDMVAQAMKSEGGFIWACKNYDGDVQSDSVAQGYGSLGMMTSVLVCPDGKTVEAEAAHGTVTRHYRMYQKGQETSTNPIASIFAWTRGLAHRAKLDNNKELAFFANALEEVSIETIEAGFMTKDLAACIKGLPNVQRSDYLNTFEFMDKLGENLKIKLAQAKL
# KDM4C inh – inhibitors of GASC-1 (KDM4C) histone demethylase, primary screen, biochemical, single concentration HTS; GST-KDM4C 2-372, H3K9me3 peptide, LANCE TR-FRET; Lysine-specific demethylase 4C (Homo sapiens), Q9H3R0; inhibition, % at 12.5 µM; 96,000 tested, 0.15% active;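 active = mean replicate inhibition above about 25%, with at least 55% of replicates also reaching it, limit read from the data, passing the limit was not always enough; inconclusive = only one of those two conditions met; inactive = neither condition met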
# Target sequence (Q9H3R0 2-372 limits assumed): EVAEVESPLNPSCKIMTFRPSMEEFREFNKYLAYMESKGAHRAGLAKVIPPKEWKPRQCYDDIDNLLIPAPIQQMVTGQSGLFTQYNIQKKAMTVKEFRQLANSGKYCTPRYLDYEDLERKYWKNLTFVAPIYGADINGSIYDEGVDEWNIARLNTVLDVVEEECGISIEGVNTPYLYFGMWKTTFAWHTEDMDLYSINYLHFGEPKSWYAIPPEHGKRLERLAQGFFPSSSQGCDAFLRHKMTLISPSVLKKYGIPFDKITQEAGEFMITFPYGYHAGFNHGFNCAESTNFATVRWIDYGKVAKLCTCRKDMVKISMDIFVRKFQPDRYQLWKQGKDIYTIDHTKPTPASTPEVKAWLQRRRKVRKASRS
#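 Test system – GST-tagged GASC-1 (JMJD2C) catalytic fragment, aa 2-372 · Medium – HEPES buffer, pH 7.5, plus ascorbate · Reagent – H3K9me3 peptide with Fe(II)/2OG · Compound – one test concentration per compound · Timing – 30 min reaction, 60 min detection, RT · Technique – TR-FRET with Eu antibody and ULight streptavidin, EDTA stop · Read-out basis – inhibition from TR-FRET ratio decrease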
# T cruzi growth-2 – T. cruzi intracellular proliferation inhibitors, confirmation, cell-based, NIH3T3 host, beta-gal parasite, luminescence, cherry-pick; shares compounds with T cruzi growth-1; T. cruzi beta-gal in NIH3T3, GalScreen luminescence, 90 h; inhibition, % at 8.35 µM; 5,600 tested, 72% active; AID 651739, 2012;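 active = mean replicate inhibition above about 95% and at least 55% of replicates individually reaching it, limit read from the data; inconclusive = only one of the two criteria is met; inactive = neither criterion is met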
# T cruzi growth-3 – inhibitors of intracellular T. cruzi replication, confirmation, NIH3T3 host cells, beta-gal parasites, cherry-pick, set 2; shares compounds with T cruzi growth-1; T. cruzi beta-gal in NIH3T3, GalScreen luminescence, 90 h; inhibition, % at 2.09 µM; 5,600 tested, 21% active; AID 651740, 2012;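 active = mean inhibition above about 95%, with at least 55% of replicates also reaching it, limit read from the data; inconclusive = meets just one of the two conditions; inactive = meets neither condition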;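 note: plate controls were neutral control median for no effect and positive control median for full effect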
# 3T3 cytotox – cytotoxicity in mouse NIH/3T3 fibroblasts, confirmation, cytotoxicity control for T. cruzi proliferation inhibitor project, cell-based, cherry-pick, single point; shares compounds with T cruzi growth-1; NIH/3T3 viability, CellTiter-Glo ATP luminescence, 90 h; cytotoxicity (signal decrease), % at 8.35 µM; AID 651742, 2012; 5,600 tested, 14% active;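 active = mean signal decrease across replicates above about 35% based on untreated-well scatter, with enough replicates individually passing, limit read from the data; inconclusive = no rule stated though some were filed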;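 note: 0% = median of neutral control wells and 100% = median of positive control wells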
# NIH3T3 tox 2 – NIH/3T3 fibroblast cytotoxicity, confirmation, cytotoxicity control, cell-based, cherry-pick, single point, set 2 | shares compounds with T cruzi growth-1 | NIH/3T3 viability, CellTiter-Glo ATP luminescence, 90 h | inhibition, % at 24.9 µM | 5,600 tested, 56% active | AID 651744, 2012;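 active = mean loss of cell viability signal at or above a set limit, and enough replicates individually reaching it; inconclusive = meets only the mean limit or only the replicate share; inactive = meets neither condition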;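 note: 0% = median of neutral control wells and 100% = median of positive control wells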
# The depositor's hits bear a star; ? = inconclusive; / = not tested or not shown.
SMILES,T cruzi growth-1,IDH1 mut inh,KDM4C inh,T cruzi growth-2,T cruzi growth-3,3T3 cytotox,NIH3T3 tox 2
COCC#Cc1ccc([C@@H]2[C@@H](CO)N3CCCCN(C(=O)CN(C)C)C[C@H]23)cc1,106.3*,/,-0.7,76.4,-16.7,-5.7,1.8
CC(=O)C1=C(C)Nc2ncnn2C1c1ccccc1[N+](=O)[O-] (stereo not given),/,0.2,/,/,/,/,/
C[C@H]1CN([C@@H](C)CO)C(=O)c2cc(C#Cc3ccccc3F)cnc2O[C@@H]1CN(C)C(=O)C1CCC1,97.2*,0.2,-0.3,103.7*,44.1,30.4,45.3*
COc1ccc(CN(C)C[C@@H]2OCCCC[C@@H](C)Oc3ccc(NC(=O)Nc4ccc(OC)cc4)cc3C(=O)N([C@H](C)CO)C[C@@H]2C)cc1,35.2,0.6,/,/,/,/,/
C[C@@H]1CCCCO[C@@H](CN(C)C(=O)C2CCCCC2)[C@H](C)CN([C@H](C)CO)C(=O)c2cc(N(C)C)ccc2O1,?,-0.6,5.5,3.3,-5.9,-9.3,-4.2
Cc1cc(C)nc(SC(C)C(=O)Nc2cccc3ccccc23)n1 (stereo not given),/,0.6,/,/,/,/,/
CCOc1ccccc1NC(=O)CSc1nc2ccccc2c(=O)n1-c1ccc(Cl)cc1,/,-0.4,/,/,/,/,/
C[C@@H]1CN([C@H](C)CO)C(=O)c2cccc(NC(=O)NC3CCCCC3)c2O[C@H]1CN(C)Cc1ccc(Oc2ccccc2)cc1,?,/,0.3,98.4*,107.7*,-13.8,104.4*
Cc1ccc(S(=O)(=O)Nc2ccc3c(c2)C(=O)N([C@H](C)CO)C[C@@H](C)[C@H](CN(C)C(=O)Cc2ccccc2)OCCCC[C@@H](C)O3)cc1,96.6*,-4.3,0.2,107.5*,63.1,1.2,-15.0
COc1ccccc1NC(=O)c1ccc(OC(C)C(=O)Nc2cc(Cl)ccc2C)cc1 (stereo not given),/,0.2,/,/,/,/,/
O=c1[nH]c(=S)c2c(n1N1CCOCC1)CCC2,/,0.3,/,/,/,/,/
O=S(=O)(Cc1ccccc1)N1CCCCN2[C@H](C1)[C@H](c1ccc(C#Cc3ccccc3)cc1)[C@@H]2CO,104.1*,/,-1.9,108.4*,?,26.4,106.6*
COC(=O)C[C@H]1CC[C@@H]2[C@@H](COc3ccc(NS(=O)(=O)c4ccc(C)cc4)cc3C(=O)N2C)O1,20.8,/,-3.6,/,/,/,/
O=C(Nc1ccc(I)cc1C(=O)NCc1cccnc1)c1ccccc1Cl,/,0.6,/,/,/,/,/
C[C@H]1CN([C@@H](C)CO)S(=O)(=O)c2ccc(Br)cc2O[C@@H]1CN(C)Cc1ccncc1,99.1*,-1.4,0.0,96.3*,54.6,6.2,9.0
C[C@H]1CCCCO[C@H](CN(C)S(=O)(=O)c2ccc(Cl)cc2)[C@@H](C)CN([C@@H](C)CO)C(=O)c2cc(NS(=O)(=O)c3cccs3)ccc2O1,113.9*,/,0.1,104.3*,62.4,8.0,-19.4
COc1ccc(C(=O)N(Cc2nc(-c3ccc(C)cc3)no2)C(C)C)cc1,/,0.0,/,/,/,/,/
O=C(CCCCCCC(=O)Nc1ccccc1O)N/N=C/c1ccccc1OCCO,/,-1.0,/,/,/,/,/
CC(C)(C)NC(=O)c1ccc(-n2nc(C(F)(F)F)c3c2-c2ccoc2CC3)cc1,/,1.5,/,/,/,/,/
CC(C)CC#Cc1ccc2c(c1)O[C@@H](CN(C)Cc1ccc3c(c1)OCO3)[C@@H](C)CN([C@@H](C)CO)S2(=O)=O,47.2,0.0,-3.1,/,/,/,/
COc1cccc(NC(=O)N(C)C[C@@H]2Oc3ncc(C#Cc4cccnc4)cc3C(=O)N([C@@H](C)CO)C[C@@H]2C)c1,39.3,/,-1.1,/,/,/,/
CCn1c2ccccc2n2c(SCC(=O)Nc3ccc(Cl)cc3)nnc12,/,-0.7,/,/,/,/,/
CC(C)NC(=O)N1[C@H](C#N)[C@@H](c2ccc(C#CC3CC3)cc2)[C@@H]1CO,?,/,0.8,108.7*,82.3,8.6,7.3
CCCC#Cc1ccc([C@H]2[C@@H](CO)N3CCCCN(CC4CCOCC4)C[C@@H]23)cc1,100.1,/,1.5,/,/,/,/
COc1ccccc1NC(=O)CNC(=O)c1ccccc1Cl,/,-0.2,/,/,/,/,/
SMILES,T cruzi growth-1,IDH1 mut inh,KDM4C inh,T cruzi growth-2,T cruzi growth-3,3T3 cytotox,NIH3T3 tox 2
O=C(CN1CCOCC1)N1CC[C@@H]2[C@@H](CO)Nc3ccc(-c4ccccc4F)cc3[C@@H]21,49.7,/,-0.5,/,/,/,/
C[C@@H]1CN([C@@H](C)CO)C(=O)c2cc(C#Cc3ccncc3)cnc2O[C@@H]1CN(C)S(=O)(=O)c1ccccc1F,-130.1,10.5,2.0,/,/,/,/
C[C@H]1CCCCO[C@H](CN(C)Cc2ccccc2)[C@@H](C)CN([C@@H](C)CO)C(=O)c2cc(NC(=O)Nc3ccc(C(F)(F)F)cc3)ccc2O1,84.7,/,-3.0,/,/,/,/
COC(=O)c1cc(O)cc(OC)c1Oc1cc(C)cc(O)c1C(=O)OC,/,-0.3,/,/,/,/,/
C[C@H]1CN([C@@H](C)CO)S(=O)(=O)c2ccc(Br)cc2O[C@H]1CN(C)Cc1ccncc1,83.2,2.2,1.2,/,/,/,/
COC(=O)c1ccccc1NC(=O)CC(O)(C(F)(F)F)C(F)(F)F,/,0.4,/,/,/,/,/
N#C[C@H]1[C@@H](c2ccc(-c3cccc(F)c3)cc2)[C@@H](CO)N1S(=O)(=O)c1cccc(F)c1,89.4,/,0.5,/,/,/,/
CC(C)CC#Cc1ccc2c(c1)O[C@H](CN(C)C(=O)c1ccccc1)[C@H](C)CN([C@@H](C)CO)S2(=O)=O,117.9*,-0.2,-3.2,104.1*,98.3*,21.6,105.5*
C[C@@H]1CCCCO[C@H](CN(C)C(=O)Nc2ccccc2)[C@@H](C)CN([C@H](C)CO)C(=O)c2cc(NC(=O)Nc3ccccc3)ccc2O1,37.2,-0.2,-1.1,/,/,/,/
O=C(Nc1ccccc1F)N1CCCCN2[C@@H](CO)[C@H](c3ccc(C4=CCCC4)cc3)[C@@H]2C1,70.1,/,1.1,/,/,/,/
O=c1cc(-c2ccc(O)c(O)c2)oc2c(C3O[C@H](CO)[C@H](O)[C@H](O)[C@H]3O)c(O)cc(O)c12 (stereo not given in full),/,-1.3,/,/,/,/,/
OC[C@H]1[C@H](c2ccc(-c3ccccc3)cc2)[C@@H]2CN(Cc3cncnc3)CCCCN12,106.6*,/,-0.8,103.0*,94.1,22.8,34.5*
COc1ccc(OC)c(NC(=O)CSc2nnc(-c3ccc(F)cc3)n2C)c1,/,0.2,/,/,/,/,/
COc1ccc(NC(=O)N2CCCCN3[C@H](C2)[C@@H](c2ccc(C#Cc4ccccc4)cc2)[C@@H]3CO)cc1,?,/,/,103.9*,119.1*,59.8*,104.3*
N#C/C(=C(\O)COc1ccccc1)c1nc2ccccc2[nH]1,/,0.2,/,/,/,/,/
C[C@H]1CCCCO[C@@H](CN(C)C(=O)Cc2ccccc2)[C@@H](C)CN([C@@H](C)CO)C(=O)c2cc(NS(=O)(=O)c3ccccc3)ccc2O1,/,0.9,1.5,/,/,/,/
COC(=O)c1ccc(NC(=O)CN(c2ccc(I)cc2)S(C)(=O)=O)cc1,/,0.4,/,/,/,/,/
O=C(COc1ccccc1)Nc1ccc2oc(-c3cccc(Cl)c3Cl)nc2c1,/,0.1,/,/,/,/,/

# Bioassay records (PubChem)
